ChEMBL document CHEMBL4373687, “Introducing nitrogen atoms to amidoalkylindoles: potent and selective cannabinoid type 2 receptor agonists with improved aqueous solubility” (Medchemcomm, 2019)

Legend:
Cannabinoid receptor 1 [1] = biological target: T1, Cannabinoid receptor 1 (Homo sapiens, UniProt P21554); test: Antagonist activity at human CB1-receptor expressed in CHO-K1 cells coexpressing G-alpha16 pre-incubated for 10 mins and later treated with 100 nM CB-receptor agonist, CP55940 by Fluo-4-AM dye based calcium mobilization assay; type: cell-based
T1 sequence (P21554 whole entry): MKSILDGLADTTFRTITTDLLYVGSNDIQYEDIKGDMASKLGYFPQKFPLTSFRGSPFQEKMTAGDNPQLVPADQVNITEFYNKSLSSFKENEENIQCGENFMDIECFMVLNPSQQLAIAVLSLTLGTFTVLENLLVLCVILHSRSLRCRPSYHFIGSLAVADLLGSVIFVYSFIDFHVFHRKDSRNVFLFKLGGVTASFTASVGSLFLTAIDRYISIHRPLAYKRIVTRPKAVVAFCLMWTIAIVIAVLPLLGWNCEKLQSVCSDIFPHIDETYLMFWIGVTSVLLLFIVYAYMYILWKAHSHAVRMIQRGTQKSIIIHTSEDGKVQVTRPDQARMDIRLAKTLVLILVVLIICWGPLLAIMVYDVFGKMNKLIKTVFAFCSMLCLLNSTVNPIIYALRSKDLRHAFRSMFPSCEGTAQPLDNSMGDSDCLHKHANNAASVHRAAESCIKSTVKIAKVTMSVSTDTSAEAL
Outline: (§1)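 CHO-K1 cells stably co-expressing Gα16 and human CB1 or CB2, loaded with 2 μM fluo-4 AM in HBSS pH 7.4 at 37 °C for 45 min. Pre-incubated with compound for 10 min at room temperature, then CP55940 added at 100 nM. Peak calcium read over 60 s (ex 485/em 525 nm). Rimonabant positive control. Actives got eight-point curves in triplicate, sigmoidal fit for IC50.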

Cannabinoid receptor 2 [2] = biological target: T2, Cannabinoid receptor 2 (Homo sapiens, UniProt P34972); test: Antagonist activity at human CB2-receptor expressed in CHO-K1 cells coexpressing G-alpha16 at 10 uM pre-incubated for 10 mins and later treated with 100 nM CB-receptor agonist, CP55940 by Fluo-4-AM dye based calcium mobilization assay; type: functional, cell-based; outline: as §1
T2 sequence (P34972 whole entry): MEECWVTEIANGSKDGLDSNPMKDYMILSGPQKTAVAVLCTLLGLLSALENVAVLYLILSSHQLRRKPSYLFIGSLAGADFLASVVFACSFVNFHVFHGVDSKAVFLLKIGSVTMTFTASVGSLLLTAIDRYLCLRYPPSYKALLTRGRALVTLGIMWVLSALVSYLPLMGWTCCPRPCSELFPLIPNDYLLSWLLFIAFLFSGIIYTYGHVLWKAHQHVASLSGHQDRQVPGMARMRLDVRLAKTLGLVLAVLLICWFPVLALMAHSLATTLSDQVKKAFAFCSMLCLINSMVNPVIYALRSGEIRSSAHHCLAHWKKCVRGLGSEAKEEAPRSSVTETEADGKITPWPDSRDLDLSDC

Cannabinoid receptor 1 [3] = biological target: T1, Cannabinoid receptor 1; test: Antagonist activity at human CB1-receptor expressed in CHO-K1 cells coexpressing G-alpha16 at 10 uM pre-incubated for 10 mins and later treated with 100 nM CB-receptor agonist, CP55940 by Fluo-4-AM dye based calcium mobilization assay; type: cell-based; outline: as §1
Cannabinoid receptor 1 [4] = biological target: T1, Cannabinoid receptor 1; test: Agonist activity at human CB1-receptor expressed in CHO-K1 cells coexpressing G-alpha16 at 10 uM by Fluo-4-AM dye based calcium mobilization assay; type: cell-based; details: cho-k1, 10 µM
Outline: (§2)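 CHO-K1 cells stably co-expressing Gα16 and human CB1 or CB2, seeded 24 h. Loaded with 2 μM fluo-4 AM in HBSS (with sulfinpyrazone, pH 7.4) at 37 °C for 45 min. Compound added and calcium fluorescence recorded (ex 485/em 525 nm). CP55940 positive control, DMSO negative control. Compounds with >50% activation at 10 μM got eight-point curves in triplicate, sigmoidal fit for EC50.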

Cannabinoid receptor 2 [5] = biological target: T2, Cannabinoid receptor 2; test: Antagonist activity at human CB2-receptor expressed in CHO-K1 cells coexpressing G-alpha16 pre-incubated for 10 mins and later treated with 100 nM CB-receptor agonist, CP55940 by Fluo-4-AM dye based calcium mobilization assay; type: functional, cell-based; details: cho-k1; outline: as §1
Cannabinoid receptor 1 [6] = biological target: T1, Cannabinoid receptor 1; test: Agonist activity at human CB1-receptor expressed in CHO-K1 cells coexpressing G-alpha16 assessed as maximum efficacy by Fluo-4-AM dye based calcium mobilization assay relative to CP55940; type: cell-based; outline: as §2
[7] = Kinetic aqueous solubility of compound in phosphate-buffer containing 1% DMSO ultrasonicated for 10 mins at pH 7.4 measured using 60-95% methanol in water as gradient for 19 mins by HPLC analysis; type: physicochemical; details: pH 7.4, 10 min
Outline: (§3)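 Kinetic solubility: 10 mM DMSO stock diluted into 10 mM phosphate buffer pH 7.4 or 1.4 (final 1% DMSO), sonicated 10 min at room temperature, filtered 0.22 μm. Quantified by C18 HPLC against a standard curve. Gradient 60–95% methanol/water with trifluoroacetic acid over 19 min at 1.0 mL/min. n = 3.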

Cannabinoid receptor 2 [8] = biological target: T2, Cannabinoid receptor 2; test: Agonist activity at human CB2-receptor expressed in CHO-K1 cells coexpressing G-alpha16 at 10 uM by Fluo-4-AM dye based calcium mobilization assay; type: functional, cell-based; outline: as §2
[9] = Kinetic aqueous solubility of compound in phosphate-buffer containing 1% DMSO ultrasonicated for 10 mins at pH 1.4 measured using 60-95% methanol in water as gradient for 19 mins by HPLC analysis; type: physicochemical; details: pH 1.4, 10 min; outline: as §3
Cannabinoid receptor 1 [10] = biological target: T1, Cannabinoid receptor 1; test: Agonist activity at human CB1-receptor expressed in CHO-K1 cells coexpressing G-alpha16 by Fluo-4-AM dye based calcium mobilization assay; type: cell-based; details: read-out: EC50
Cannabinoid receptor 2 [11] = biological target: T2, Cannabinoid receptor 2; test: Agonist activity at human CB2-receptor expressed in CHO-K1 cells coexpressing G-alpha16 by Fluo-4-AM dye based calcium mobilization assay; type: functional, cell-based; details: read-out: EC50
Cannabinoid receptor 2 [12] = biological target: T2, Cannabinoid receptor 2; test: Agonist activity at human CB2-receptor expressed in CHO-K1 cells coexpressing G-alpha16 assessed as maximum efficacy by Fluo-4-AM dye based calcium mobilization assay relative to CP55940; type: functional, cell-based; outline: as §2
[13] = Kinetic aqueous solubility of compound in phosphate-buffer containing 1% DMSO ultrasonicated for 10 mins at pH 1.4 measured using 50-95% methanol in water as gradient for 23 mins by HPLC analysis; type: physicochemical; details: pH 1.4, 10 min
Outline: (§4)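 Kinetic solubility: 10 mM DMSO stock diluted into 10 mM phosphate buffer pH 7.4 or 1.4 (final 1% DMSO), sonicated 10 min at room temperature, filtered 0.22 μm. Quantified by C18 HPLC against a standard curve. Gradient 50–95% methanol/water with trifluoroacetic acid over 23 min at 1.0 mL/min. n = 3.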

[14] = Kinetic aqueous solubility of compound in phosphate-buffer containing 1% DMSO ultrasonicated for 10 mins at pH 7.4 measured using 50-95% methanol in water as gradient for 23 mins by HPLC analysis; type: physicochemical; outline: as §4
[15] = Kinetic aqueous solubility of compound in phosphate-buffer containing 1% DMSO ultrasonicated for 10 mins at pH 7.4 by HPLC analysis; type: physicochemical; details: pH 7.4, 10 min
Outline: (§5)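 Kinetic solubility: 10 mM DMSO stock diluted into 10 mM phosphate buffer at pH 7.4 or 1.4 (final 1% DMSO). Sonicated 10 min at room temperature and filtered through a 0.22 μm PTFE filter. Concentration determined by reversed-phase C18 HPLC (275/290 nm) against a standard curve. n = 3.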

[16] = Kinetic aqueous solubility of compound in phosphate-buffer containing 1% DMSO ultrasonicated for 10 mins at pH 1.4 by HPLC analysis; type: physicochemical; details: pH 1.4, 10 min; outline: as §5

SMILES	IC50 (Cannabinoid receptor 1 [1])	inhibition (Cannabinoid receptor 2 [2])	inhibition at 10 µM (Cannabinoid receptor 1 [3])	Activity (Cannabinoid receptor 1 [4])	IC50 (Cannabinoid receptor 2 [5])	Activity (Cannabinoid receptor 2 [8])	EC50 (Cannabinoid receptor 1 [10])	EC50 (Cannabinoid receptor 2 [11])	Emax (Cannabinoid receptor 2 [12])	also measured
O=C(NC12CC3CC(CC(C3)C1)C2)c1n[nH]c2ccccc12	Not Active	< 50%	< 50%	> 50%	Not Active	> 50%	17100 nM	86 nM	73.9%	Emax (Cannabinoid receptor 1 [6]): 67.3%; Kinetic_solubility [7]: < 10 uM/L; log(Kinetic_solubility) [7]: < -5; Kinetic_solubility [9]: < 10 uM/L; log(Kinetic_solubility) [9]: < -5
O=C(NC12CC3CC(CC(C3)C1)C2)c1cn(CCN2CCOCC2)c2ncccc12	Not Active	< 50%	< 50%	< 50%	Not Active	> 50%	> 10000 nM	48 nM	25.7%	Kinetic_solubility [13]: 86.6 uM/L; log(Kinetic_solubility) [13]: -4.06; Kinetic_solubility [14]: 69.43 uM/L; log(Kinetic_solubility) [14]: -4.15
O=C(NC12CC3CC(CC(C3)C1)C2)c1nc2ccccc2n1CCCCCO	Not Active	< 50%	< 50%	< 50%	Not Active	> 50%	> 10000 nM	67 nM	64%	Kinetic_solubility [15]: 32.88 uM/L; log(Kinetic_solubility) [15]: -4.48; Kinetic_solubility [16]: 96 uM/L; log(Kinetic_solubility) [16]: -4.02
